Screens as filed in PubChem BioAssay.
Xi reactivation – X-chromosome reactivation activator; XiGFP mouse fibroblasts, % GFP-positive cells imaging, 3 d; cells co-treated with 5-aza-dC sensitizer; scaled so ellipticine positive control = 100%; activation, % at 7.58 µM; 0.055% of 360,000 active;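 active means mean normalized replicate activation at least 10% and every replicate at or above 10%; inconclusive means only one of the two criteria met; inactive means mean below 10% and not all replicates reach 10%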;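 further: 0% = median of on-plate neutral control wells and 100% = ellipticine 6 µM median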
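System: 68-5-11 XiGFP fibroblast line | Buffer or medium: DMEM containing 5-aza-dC | Compound: Single point | Times: Compounds 3 days, fix/stain 15 min at room temperature | Benchmarks: Positive control ellipticine, 6 µM final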
ABCB6 inh MLPCN – human ABCB6 transporter inhibition; fluorescence ratio to DMSO, % at 10 µM; Q9NP58; K562-ABCB6 porphyrin accumulation, flow cytometry, 1 h; hits give low values; 0.19% of 360,000 active; AID 602162;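 active means fluorescence ratio to DMSO below 75%, the collection mean minus 3 SD; inconclusive means too few cells collected in the well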;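 further: signal is porphyrin accumulated inside mitochondria; 100% equals median channel fluorescence of DMSO control wells; lower ratio means ABCB6 inhibition with less porphyrin fluorescence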
Target sequence (Q9NP58 whole entry, looked up): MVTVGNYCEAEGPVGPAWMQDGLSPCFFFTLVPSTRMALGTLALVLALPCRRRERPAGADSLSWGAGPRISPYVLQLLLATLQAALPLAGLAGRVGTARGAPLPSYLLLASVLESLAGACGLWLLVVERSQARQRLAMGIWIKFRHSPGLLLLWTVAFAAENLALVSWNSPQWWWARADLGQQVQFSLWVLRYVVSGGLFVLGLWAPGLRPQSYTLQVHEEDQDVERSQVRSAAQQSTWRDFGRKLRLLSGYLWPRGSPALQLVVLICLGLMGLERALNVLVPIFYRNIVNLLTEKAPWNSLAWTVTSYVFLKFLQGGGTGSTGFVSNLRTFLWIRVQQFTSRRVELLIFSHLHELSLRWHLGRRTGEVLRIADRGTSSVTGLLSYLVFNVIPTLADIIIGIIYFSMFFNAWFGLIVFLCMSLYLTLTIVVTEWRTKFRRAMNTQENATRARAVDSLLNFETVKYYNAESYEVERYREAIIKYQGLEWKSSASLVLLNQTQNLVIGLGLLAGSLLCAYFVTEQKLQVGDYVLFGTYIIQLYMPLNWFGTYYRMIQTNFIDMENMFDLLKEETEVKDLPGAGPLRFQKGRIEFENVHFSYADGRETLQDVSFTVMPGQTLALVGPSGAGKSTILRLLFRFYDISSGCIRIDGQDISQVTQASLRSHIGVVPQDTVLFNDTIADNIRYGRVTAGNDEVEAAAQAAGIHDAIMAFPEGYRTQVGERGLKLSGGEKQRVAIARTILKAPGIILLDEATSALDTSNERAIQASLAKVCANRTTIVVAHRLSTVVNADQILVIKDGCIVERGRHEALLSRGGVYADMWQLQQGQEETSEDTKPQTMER
Myeloid diff 2 – promotes myeloid progenitor differentiation; ER-HoxA9 myeloid progenitors, lysozyme-GFP differentiation, flow cytometry; 1% of 360,000 active; calls only at 10 µM;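 active means normalized GFP-positive differentiation at or above the plate's own cutoff, the solvent-only control mean plus 3 SD; inconclusive means no clear call, values can overlap the other calls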;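 further: cells exposed to compound for four days before flow analysis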
Myeloid diff – myeloid differentiation induction. ER-HoxA9 myeloid progenitors, GFP/Mac1 double-positive flow. 2% of 2,300 active. calls only. shares compounds with Myeloid diff 2. AID 651706;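 active means share of green or green-and-red cells above 9 and 9% in run 1 or 4 and 3% in run 2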
GFP autofluor – flagged as fluorescent in myeloid differentiation counter-screen. fluorescence response, % (test concentration not listed). 7.4% of 2,300 active. shares compounds with Myeloid diff 2. AID 651707. ER-HoxA9 myeloid progenitors, no estrogen, GFP autofluorescence flow cytometry; vehicle wells 0%, positive control 100%;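 active means over 5% cells positive for green fluorescent reporter, or over 2% positive for both it and APC stain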;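 further: range taken on the double positive population between DMSO and positive control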
The depositor's hits bear a star; i = inactive; ? = inconclusive; · = not tested or not shown; + = active, no number. The sample as a whole holds a higher share of hits than the screen did.

SMILES	Xi reactivation	ABCB6 inh MLPCN	Myeloid diff 2	Myeloid diff	GFP autofluor
C[C@H]1CN([C@@H](C)CO)S(=O)(=O)c2ccc(C#Cc3ccc(F)cc3)cc2O[C@@H]1CN(C)C(=O)c1ccccn1	0.3	·	·	·	·
Cc1ccc(S(=O)(=O)Nc2ccc3c(c2)C(=O)N([C@H](C)CO)C[C@@H](C)[C@H](CN(C)C(=O)NC2CCCCC2)OCCCC[C@H](C)O3)cc1	0.1	·	·	·	·
Cc1cccc2cc3c(nc12)SC(=NCC1CCCO1)N(Cc1ccco1)C3 (stereo not given)	·	101.0	i	·	·
O=C(O)CSc1cc(C(=O)c2cc(F)ccc2O)cn2c(=O)c3c(-c4ccccc4)csc3nc12	-0.3	107.0	i	·	·
O=C(Nc1ccc(F)cc1)N1[C@@H](CO)[C@@H]2c3ccccc3NC[C@@H]21	-0.1	·	·	·	·
O=C(NCc1ccco1)c1cccc2c1C(=O)c1ccc(N3CCC(N4CCCCC4)CC3)cc1S2(=O)=O	0.1	119.0	i	·	·
O=C(CN1CCN(c2ccc(F)cc2)CC1)Nc1cc(C(F)(F)F)ccc1Cl	·	100.0	i	i	0.7
O=C(NC1CCCCC1)[C@H]1[C@H](CO)[C@H]2Cn3c(cccc3=O)[C@H]2N1CC1CCOCC1	0.0	·	·	·	·
COCc1cc(C)n(CC(=O)Nc2ccccc2C(=O)OC)c(=O)c1C#N	·	92.0	i	i	0.6
C[C@H](CO)N1C[C@H](C)[C@H](CN(C)C(=O)c2ccc(F)cc2)Oc2cc(-c3cccc(C#N)c3)ccc2S1(=O)=O	-1.2	·	·	·	·
CC1=Nc2cc(C(=O)NCC3CCCO3)ccc2Sc2ccc(Br)cc21 (stereo not given)	0.2	94.0	i	i	1.3
C[C@@H]1CN([C@@H](C)CO)C(=O)c2cccc(NC(=O)c3cnccn3)c2O[C@H]1CN(C)C(=O)NC1CCCCC1	0.1	·	·	·	·
C[N+](C)(C)CCN(Cc1ccc(Cl)cc1)c1ccccn1	·	96.0	i	·	·
O=C(COC(=O)CNC(=O)c1cc(Cl)cc([N+](=O)[O-])c1)NC(=O)NCc1ccco1	0.0	95.0	i	·	·
COc1cc(S(=O)(=O)n2ccc(C)n2)c(OC)cc1Cl	·	102.0	+	i	0.0
O=[N+]([O-])c1ccc2[nH]c(O)c(N=Nc3ccc(F)cc3)c2c1	0.3	100.0	+	i	9.8*
CN1CCN(S(=O)(=O)c2ccc(NC(=S)NC(=O)c3ccc(Cl)cc3)cc2)CC1	·	93.0	i	·	·
COc1cccc(/C=N/NC(=O)c2cc(-c3cccn3C)n[nH]2)c1O	-0.1	98.0	i	i	0.0
COc1cccc(Nc2nc(C(C)N)cs2)n1 (stereo not given)	0.2	103.0	i	·	·
N#Cc1ccc(-c2ccc3c(c2)[C@@H]2[C@@H](CCN2C(=O)CN2CCOCC2)[C@H](CO)N3)cc1	0.0	·	·	·	·
CCOC(=O)C1CCN(S(=O)(=O)c2c(C(=O)N3CCCCC3)c(C)n(C)c2C)CC1	0.6	92.0	i	·	·
CSc1cccc(NC(=O)CN2C(=O)c3ccccc3S2(=O)=O)c1	0.0	100.0	i	i	0.0
C[C@@H]1CCCCO[C@H](CN(C)C(=O)Nc2cccc3ccccc23)[C@H](C)CN([C@H](C)CO)C(=O)c2cc(NS(=O)(=O)c3ccc(Cl)cc3)ccc2O1	-0.1	·	·	·	·
COc1ccc(S(=O)(=O)Nc2ccc3c(c2)C(=O)N([C@@H](C)CO)C[C@H](C)[C@H](CN(C)C(=O)NC(C)C)O3)cc1	-0.2	·	·	·	·
CCc1ccc(-c2cc(C(=O)N/N=C/c3c[nH]c4ccccc34)[nH]n2)cc1	-0.1	90.0	i	i	2.1
SMILES	Xi reactivation	ABCB6 inh MLPCN	Myeloid diff 2	Myeloid diff	GFP autofluor
COc1ccccc1NS(=O)(=O)c1ccccc1C#N	·	104.0	i	i	0.0
COc1cc(OC)c2c(-c3ccccc3)cc(=O)oc2c1C(CCN1CCCC(C)C1)c1ccc2c(c1)OCO2 (stereo not given)	-0.3	98.0	i	i	0.0
CN1C(=O)c2cc(NC(=O)Nc3ccccc3Cl)ccc2OC[C@H]2O[C@H](CC(=O)O)CC[C@@H]21	0.0	·	·	·	·
CCOc1ccc(C(C)=O)cc1CC(C(N)=O)C(N)=O	·	107.0	+	i	0.0
Cc1noc(C)c1NC(=O)Nc1ccc2c(c1)C(=O)N([C@H](C)CO)C[C@H](C)[C@H](CN(C)S(=O)(=O)c1ccc(F)cc1)O2	0.0	·	·	·	·
COc1ccc(NC(=O)N2C[C@@H](O)COC[C@H]3O[C@@H](CC(=O)NCc4ccccc4OC)CC[C@@H]32)cc1	0.0	·	·	·	·
CCOc1ccccc1C1NC(=O)CCC1[N+](=O)[O-] (stereo not given)	0.0	100.0	i	·	·
